Legend:
U-937 = assay: Inhibitory concentration against U937 lymphoma cancer cell line; type: functional, cell-based; conditions: Homo sapiens
In short: (§1)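 MTT growth assay: exponentially growing cells, (1-2) × 10^3 per well in 0.1 mL medium, were seeded on day 0 and cultured per supplier instructions. On day 1 an equal volume of medium carrying graded compound concentrations was added. On day 4 cultures received MTT (1 mg/mL in Dulbecco's PBS) for 4 h at 37 °C.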

RPMI-8226 [1] = assay: Inhibitory concentration against 8226 myeloma cancer cell line; type: functional, cell-based; conditions: Homo sapiens; in short: as §1
Granta = assay: Inhibitory concentration against Granta lymphoma cancer cell line; type: functional, cell-based; conditions: Homo sapiens; in short: as §1
HT-29 = assay: Inhibitory concentration against HT-29 colon cancer cell line; type: functional, cell-based; conditions: Homo sapiens; in short: as §1
MIA PaCa-2 = assay: Inhibitory concentration against MIA PaCa pancreas cancer cell line; type: functional, cell-based; conditions: Homo sapiens; in short: as §1
RPMI-8226 [2] = assay: Inhibitory concentration against 8226/Dox40 (Dox-Re) cancer cell line; type: functional, cell-based; conditions: Homo sapiens; in short: as §1
MCF7 = assay: Inhibitory concentration against MCF-7 breast cancer cell line; type: functional, cell-based; conditions: Homo sapiens; in short: as §1
NCI-H522 (human) = assay: Inhibitory concentration against H522 (NSCLS) cancer cell line
DU-145 = assay: Inhibitory concentration against DU145 prostate cancer cell line; type: functional, cell-based; conditions: Homo sapiens; in short: as §1
HeLa = assay: Inhibitory concentration against Hela cervix cancer cell line; type: functional, cell-based; conditions: Homo sapiens; in short: as §1

Structure (SMILES)	IC50 (U-937) [nM]	IC50 (RPMI-8226 [1]) [nM]	IC50 (Granta) [nM]	IC50 (HT-29) [nM]	IC50 (MIA PaCa-2) [nM]	IC50 (RPMI-8226 [2]) [nM]	IC50 (MCF7) [nM]	IC50 (NCI-H522 (human)) [nM]	IC50 (DU-145) [nM]	IC50 (HeLa) [nM]
N[C@H]1CCN(c2c(F)cc3c(=O)c(C(=O)O)cn4c3c2Oc2ccccc2-4)C1	310	270	90	450	420	270	660	300	470	800
C[C@]1([C@H]2Cc3ccc4c(c3O2)-n2cc(C(=O)O)c(=O)c3cc(F)c(N5CC[C@H](N)C5)c(c32)O4)CO1	30	90	4	140	90	50	240	70	80	290
C[C@@](O)(CCl)[C@H]1Cc2ccc3c(c2O1)-n1cc(C(=O)O)c(=O)c2cc(F)c(N4CC[C@H](N)C4)c(c21)O3	20	50	2	90	40	30	80	20	30	130
COc1cc2c(c3oc4c(O)cccc4c(=O)c13)C[C@H]([C@@]1(C)CO1)O2 [PSOROSPERMIN]	270	290	40	1110	380	230	570	770	210	1460
